Data reported in PubChem BioAssay AID504469 (NMMLSC, 2011).
Activity calls are given as the source filed them.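 Rule for the calls: active = compounds whose fitted GFP dose response EC50 is at or below 33 microM; inactive = the rest.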

Columns and labels:
[1] = test system: S. cerevisiae LAP4-GFP strain, flow cytometry fluorescence, 3 h; assay: LAP4-GFP expression modulation, dose response, SAR follow-up, cell-based, KU SAR set 2, flow cytometry (AID 504469)
In short: (§1)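 Test system: S. cerevisiae LAP4-GFP yeast strain; Input: yeast cells diluted to OD600 of 0.2; Dosing: compound dose-response series; Buffer or medium: synthetic complete yeast growth medium; Incubation: 3 h compound treatment, 30 °C; Detection: Flow-cytometric GFP fluorescence in kMESF units; Read-out basis: EC50 of background-corrected GFP signal.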

[2] = as above; conditions: S. cerevisiae LAP4-GFP strain, flow cytometry fluorescence, 3 h
In short: as §1

Structure (SMILES) | GFP fluorescence (kMESF) ([2]; at 300 µM (top of the series)) | GFP fluorescence (kMESF) ([2]; at 100 µM (top of the series)) | also measured
CNc1nc(N)c(C(=O)c2ccc(C)c(C)c2)c(Nc2cccc(Cl)c2)n1 | – | – | EC50 [1]: 80.9 µM (inactive)
Cc1cc(Nc2cc(Nc3ccccc3)nc(NCc3ccccc3)n2)n[nH]1 | 4.28 kMESF (inactive) | – | –
CNc1nc(NC2CCCCC2)c([N+](=O)[O-])c(N2CCOCC2)n1 | – | 6.42 kMESF (inactive) | –
CNc1nc(N)c([N+](=O)[O-])c(Nc2cccc(Br)c2)n1 | – | 6.21 kMESF (inactive) | –
CNc1nc(NC)c([N+](=O)[O-])c(Nc2cccc(Cl)c2)n1 | – | 6.28 kMESF (inactive) | –
CNc1nc(N)c([N+](=O)[O-])c(Nc2cccc(Oc3ccccc3)c2)n1 | – | 6.57 kMESF (inactive) | –
CNc1nc(N)c([N+](=O)[O-])c(Nc2ccccc2Br)n1 | – | 6.28 kMESF (inactive) | –
CCNc1nc(NC2CCCCC2)c([N+](=O)[O-])c(N2CCOCC2)n1 | – | 6.5 kMESF (inactive) | –
CNc1nc(N)c([N+](=O)[O-])c(Nc2ccccc2F)n1 | – | 6.21 kMESF (inactive) | –
COC(=O)c1cccc(-c2cc(Nc3cc(C)[nH]n3)nc(NCc3ccccc3)n2)c1 | 4.28 kMESF (inactive) | – | –
COc1cccc(-c2cc(Nc3cc(C)[nH]n3)nc(NCc3ccccc3)n2)c1 | 4.54 kMESF (inactive) | – | –
CCNc1nc(N)c([N+](=O)[O-])c(Nc2cccc(Cl)c2)n1 | – | 6.21 kMESF (inactive) | –
CNc1nc(N)cc(Nc2cccc(Cl)c2)n1 | – | – | EC50 [1]: 101 µM (inactive)
CCOC(=O)c1c(N)nc(NC)nc1Nc1cccc(F)c1 | 4.41 kMESF (inactive) | – | –
CNc1nc(N)cc(Oc2cccc(Cl)c2)n1 | 4.73 kMESF (inactive) | – | –
CNc1nc(N)cc(Nc2ccccc2F)n1 | 4.66 kMESF (inactive) | – | –
COc1ccccc1-c1cc(Nc2cc(C)[nH]n2)nc(NCc2ccccc2)n1 | 4.66 kMESF (inactive) | – | –
O=[N+]([O-])c1c(NC2CCCCC2)nc(NCc2ccccc2)nc1N1CCOCC1 | 4.34 kMESF (inactive) | – | –
Cc1cc(Nc2cc(-c3ccccc3)nc(NCc3ccccc3)n2)n[nH]1 | 4.41 kMESF (inactive) | – | –
CNc1nc(N)c([N+](=O)[O-])c(Nc2cccc(OC)c2)n1 | – | 6.21 kMESF (inactive) | –
